Assay results published in ChEMBL document CHEMBL4396948, “Structure based design of macrocyclic factor XIa inhibitors: Discovery of cyclic P1 linker moieties with improved oral bioavailability” (Bioorg Med Chem Lett, 2019).
Each block holds one compound with its values, some of them ahead of it.

Tests used:
[1] = Half life in human liver microsomes; assay type: ADME, Microsome
[2] = Half life in rat liver microsomes; assay type: ADME, Microsome
Coagulation factor XI = Coagulation factor XI (Homo sapiens, UniProt P03951); test: Inhibition of activated coagulation factor 11 (unknown origin) assessed as inhibitory constant
Coagulation factor XI, sequence (P03951 19-387 limits assumed): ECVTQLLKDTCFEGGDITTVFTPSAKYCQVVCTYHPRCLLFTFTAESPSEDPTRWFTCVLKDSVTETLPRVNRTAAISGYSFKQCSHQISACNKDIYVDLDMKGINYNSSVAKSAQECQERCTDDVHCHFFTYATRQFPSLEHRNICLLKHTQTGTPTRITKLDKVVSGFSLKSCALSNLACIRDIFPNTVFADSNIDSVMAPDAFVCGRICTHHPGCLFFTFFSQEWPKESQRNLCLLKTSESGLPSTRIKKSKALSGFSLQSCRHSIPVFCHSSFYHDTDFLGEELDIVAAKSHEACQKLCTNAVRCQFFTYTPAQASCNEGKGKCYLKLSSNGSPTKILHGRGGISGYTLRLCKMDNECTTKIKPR
Coagulation factor XI, sequence (P03951 388-625 limits assumed): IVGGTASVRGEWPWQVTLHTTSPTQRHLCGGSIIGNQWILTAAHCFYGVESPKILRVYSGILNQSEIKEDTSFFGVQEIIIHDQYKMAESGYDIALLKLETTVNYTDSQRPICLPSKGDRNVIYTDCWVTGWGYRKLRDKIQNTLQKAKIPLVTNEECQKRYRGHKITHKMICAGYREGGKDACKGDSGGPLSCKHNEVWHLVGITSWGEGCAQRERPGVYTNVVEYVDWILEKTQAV

[3] = Volume of distribution at steady state in rat at 0.68 mg/kg, iv or 1.36 mg/kg, po; assay type: ADME, organism-based; conditions: in vivo, read-out: Vdss
How it was run: (§1)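 Rat PK after iv and po dosing; both routes given in vehicle 70% PG, 20% water, 10% ethanol; compounds dosed either in cassette or discrete format.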

[4] = Clearance in rat at 0.68 mg/kg, iv or 1.36 mg/kg, po; assay type: ADME, organism-based; conditions: in vivo; how it was run: as §1
[5] = Half life in rat at 0.68 mg/kg, iv or 1.36 mg/kg, po; assay type: ADME, organism-based; conditions: in vivo; how it was run: as §1
[6] = Oral bioavailability in rat at 1.36 mg/kg; assay type: ADME, organism-based; conditions: in vivo; how it was run: as §1
[7] = AUC in rat; assay type: ADME; conditions: in vivo; how it was run: as §1
[8] = Clearance in rat at 0.63 mg/kg, iv or 1.27 mg/kg, po; assay type: ADME, organism-based; conditions: in vivo; how it was run: as §1
[9] = biological target: Urokinase-type plasminogen activator (Homo sapiens, UniProt P00749); test: Inhibition of human urokinase
[10] = Permeability from apical to basolateral side in human Caco2 cells; assay type: ADME, cell-based; conditions: Caco-2, read-out: permeability
[11] = Volume of distribution at steady state in rat at 0.63 mg/kg, iv or 1.27 mg/kg, po; assay type: ADME, organism-based; conditions: in vivo, read-out: Vdss; how it was run: as §1
[12] = biological target: Vitamin K-dependent protein C (Homo sapiens, UniProt P04070); test: Inhibition of human activated protein C
Vitamin K-dependent protein C, sequence (P04070 43-197 limits assumed): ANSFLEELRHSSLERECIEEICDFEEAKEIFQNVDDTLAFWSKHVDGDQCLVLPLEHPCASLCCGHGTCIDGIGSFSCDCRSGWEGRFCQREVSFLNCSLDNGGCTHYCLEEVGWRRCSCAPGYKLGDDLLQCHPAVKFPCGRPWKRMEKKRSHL
Vitamin K-dependent protein C, sequence (P04070 212-461 limits assumed): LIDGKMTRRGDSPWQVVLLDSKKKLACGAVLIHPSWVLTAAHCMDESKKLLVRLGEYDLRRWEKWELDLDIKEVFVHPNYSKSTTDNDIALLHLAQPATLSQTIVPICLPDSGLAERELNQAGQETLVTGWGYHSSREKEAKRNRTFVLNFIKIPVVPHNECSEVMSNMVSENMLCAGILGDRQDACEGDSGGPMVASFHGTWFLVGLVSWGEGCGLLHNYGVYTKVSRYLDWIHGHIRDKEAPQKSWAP

[13] = Half life in rat at 0.63 mg/kg, iv or 1.27 mg/kg, po; assay type: ADME, organism-based; conditions: in vivo
How it was run: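 Rat pharmacokinetics with iv and oral dosing; the vehicle for both routes was 70% PG, 20% water and 10% ethanol. Half-life was derived from the plasma profile.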

Trypsin = Trypsin (Homo sapiens, UniProt P07477+P07478+P35030); test: Inhibition of human trypsin; assay type: protein assay
[14] = Permeability from basolateral to apical side in human Caco2 cells; assay type: ADME, cell-based; conditions: Caco-2, read-out: permeability
Coagulation factor VII = biological target: T1, Coagulation factor VII (Homo sapiens, UniProt P08709); test: Inhibition of activated human coagulation factor 7
T1 sequence (P08709 whole entry): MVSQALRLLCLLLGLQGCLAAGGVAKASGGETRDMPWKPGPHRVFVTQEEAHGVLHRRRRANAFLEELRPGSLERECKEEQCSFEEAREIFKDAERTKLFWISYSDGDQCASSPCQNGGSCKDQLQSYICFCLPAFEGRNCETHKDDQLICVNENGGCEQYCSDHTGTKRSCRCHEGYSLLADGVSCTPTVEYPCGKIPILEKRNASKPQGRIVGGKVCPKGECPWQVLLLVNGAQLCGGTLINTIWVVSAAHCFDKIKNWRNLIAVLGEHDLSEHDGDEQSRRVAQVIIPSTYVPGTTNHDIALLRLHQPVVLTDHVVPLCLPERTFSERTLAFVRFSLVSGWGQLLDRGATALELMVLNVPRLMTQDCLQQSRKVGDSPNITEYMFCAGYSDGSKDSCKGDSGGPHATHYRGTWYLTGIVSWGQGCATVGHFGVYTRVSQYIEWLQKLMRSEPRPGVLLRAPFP

Coagulation factor X = Coagulation factor X (Homo sapiens, UniProt P00742); test: Inhibition of activated human coagulation factor 10
Coagulation factor X, sequence (P00742 41-179 limits assumed): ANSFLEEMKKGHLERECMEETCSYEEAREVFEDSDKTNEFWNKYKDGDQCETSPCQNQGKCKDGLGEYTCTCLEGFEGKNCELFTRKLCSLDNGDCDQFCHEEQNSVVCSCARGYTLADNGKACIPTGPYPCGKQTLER
Coagulation factor X, sequence (P00742 235-488 limits assumed): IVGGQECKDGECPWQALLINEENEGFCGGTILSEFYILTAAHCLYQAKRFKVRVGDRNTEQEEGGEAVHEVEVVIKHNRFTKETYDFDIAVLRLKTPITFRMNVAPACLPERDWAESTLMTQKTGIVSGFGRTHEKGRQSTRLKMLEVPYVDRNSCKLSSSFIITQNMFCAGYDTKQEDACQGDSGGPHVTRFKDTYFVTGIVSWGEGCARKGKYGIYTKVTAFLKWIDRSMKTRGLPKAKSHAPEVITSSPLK

Plasminogen = Plasminogen (Homo sapiens, UniProt P00747); test: Inhibition of human plasmin
Plasminogen, sequence (P00747 97-580 limits assumed): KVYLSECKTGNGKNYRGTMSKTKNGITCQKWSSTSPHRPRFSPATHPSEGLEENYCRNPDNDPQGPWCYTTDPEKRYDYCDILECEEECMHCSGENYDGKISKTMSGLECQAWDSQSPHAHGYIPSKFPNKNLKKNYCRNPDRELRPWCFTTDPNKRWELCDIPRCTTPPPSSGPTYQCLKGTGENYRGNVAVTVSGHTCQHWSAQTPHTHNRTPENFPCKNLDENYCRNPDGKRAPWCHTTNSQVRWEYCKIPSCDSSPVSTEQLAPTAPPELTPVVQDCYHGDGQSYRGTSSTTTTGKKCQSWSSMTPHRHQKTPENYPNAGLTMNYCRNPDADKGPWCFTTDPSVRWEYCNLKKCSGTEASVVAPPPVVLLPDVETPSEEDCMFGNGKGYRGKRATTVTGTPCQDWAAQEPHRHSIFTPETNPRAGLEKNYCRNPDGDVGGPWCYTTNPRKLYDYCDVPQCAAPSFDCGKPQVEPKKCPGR
Plasminogen, sequence (P00747 581-810 limits assumed): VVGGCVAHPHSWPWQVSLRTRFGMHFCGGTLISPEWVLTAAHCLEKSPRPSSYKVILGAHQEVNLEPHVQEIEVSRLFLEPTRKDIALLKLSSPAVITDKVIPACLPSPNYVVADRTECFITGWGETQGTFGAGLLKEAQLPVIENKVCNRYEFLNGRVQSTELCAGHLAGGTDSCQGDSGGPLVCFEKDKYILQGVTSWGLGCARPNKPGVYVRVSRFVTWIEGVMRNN

[15] = Oral bioavailability in rat at 1.27 mg/kg; assay type: ADME, organism-based; conditions: in vivo; how it was run: as §1
Prothrombin = Prothrombin (Homo sapiens, UniProt P00734); test: Inhibition of human thrombin
[16] = biological target: Tissue-type plasminogen activator (Homo sapiens, UniProt P00750); test: Inhibition of human TPA
Tissue-type plasminogen activator, sequence (P00750 whole entry): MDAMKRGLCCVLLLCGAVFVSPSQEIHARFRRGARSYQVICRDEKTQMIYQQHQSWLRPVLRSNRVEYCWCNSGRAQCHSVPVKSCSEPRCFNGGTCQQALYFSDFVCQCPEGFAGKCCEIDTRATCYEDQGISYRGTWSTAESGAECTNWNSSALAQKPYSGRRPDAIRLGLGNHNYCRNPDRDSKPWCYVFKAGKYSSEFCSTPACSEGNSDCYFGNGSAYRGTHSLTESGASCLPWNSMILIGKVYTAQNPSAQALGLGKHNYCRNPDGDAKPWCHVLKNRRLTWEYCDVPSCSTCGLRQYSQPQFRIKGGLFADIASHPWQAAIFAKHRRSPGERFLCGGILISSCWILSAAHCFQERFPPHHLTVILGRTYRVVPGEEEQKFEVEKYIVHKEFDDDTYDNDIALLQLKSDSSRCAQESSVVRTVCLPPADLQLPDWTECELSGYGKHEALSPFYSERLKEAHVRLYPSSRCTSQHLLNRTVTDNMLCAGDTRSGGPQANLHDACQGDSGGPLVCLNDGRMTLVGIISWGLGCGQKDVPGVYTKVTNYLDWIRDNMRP

Coagulation factor XII = biological target: T2, Coagulation factor XII (Homo sapiens, UniProt P00748); test: Inhibition of activated human coagulation factor 12
T2 sequence (P00748 whole entry): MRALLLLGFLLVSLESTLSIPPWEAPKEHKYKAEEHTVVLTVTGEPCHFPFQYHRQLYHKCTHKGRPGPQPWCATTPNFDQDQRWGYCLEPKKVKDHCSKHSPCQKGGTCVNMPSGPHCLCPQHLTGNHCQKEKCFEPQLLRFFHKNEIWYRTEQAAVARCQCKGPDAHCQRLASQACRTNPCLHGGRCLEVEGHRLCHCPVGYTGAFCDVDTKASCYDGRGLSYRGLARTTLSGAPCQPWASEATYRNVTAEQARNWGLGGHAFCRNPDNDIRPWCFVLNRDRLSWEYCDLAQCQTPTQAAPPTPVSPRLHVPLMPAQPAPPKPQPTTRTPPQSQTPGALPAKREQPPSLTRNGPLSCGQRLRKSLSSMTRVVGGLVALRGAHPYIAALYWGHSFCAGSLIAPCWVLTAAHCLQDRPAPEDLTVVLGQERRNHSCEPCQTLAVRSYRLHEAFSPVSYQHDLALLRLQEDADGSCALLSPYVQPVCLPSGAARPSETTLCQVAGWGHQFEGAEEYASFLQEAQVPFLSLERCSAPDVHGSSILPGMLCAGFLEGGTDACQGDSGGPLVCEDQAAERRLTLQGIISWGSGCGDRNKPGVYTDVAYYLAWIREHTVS

Coagulation factor IX = Coagulation factor IX (Homo sapiens, UniProt P00740); test: Inhibition of activated human coagulation factor 9
Coagulation factor IX, sequence (P00740 47-191 limits assumed): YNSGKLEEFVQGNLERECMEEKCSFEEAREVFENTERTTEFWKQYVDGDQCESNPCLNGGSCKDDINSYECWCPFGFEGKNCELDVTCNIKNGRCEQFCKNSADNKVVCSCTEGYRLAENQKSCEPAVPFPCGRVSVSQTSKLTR
Coagulation factor IX, sequence (P00740 227-461 limits assumed): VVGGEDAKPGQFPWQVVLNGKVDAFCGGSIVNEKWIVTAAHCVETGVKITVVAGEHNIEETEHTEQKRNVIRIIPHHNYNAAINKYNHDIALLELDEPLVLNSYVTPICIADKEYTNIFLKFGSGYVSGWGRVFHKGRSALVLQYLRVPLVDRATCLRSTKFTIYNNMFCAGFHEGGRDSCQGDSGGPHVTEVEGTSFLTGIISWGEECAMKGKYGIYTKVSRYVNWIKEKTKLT

[17] = Half life in rat at […], iv or 1.04 mg/kg, po; assay type: ADME, organism-based; conditions: in vivo
[18] = Clearance in rat at […], iv or 1.04 mg/kg, po; assay type: ADME, organism-based; conditions: in vivo
[19] = Volume of distribution at steady state in rat at […], iv or 1.04 mg/kg, po; assay type: ADME, organism-based; conditions: in vivo, read-out: Vdss
[20] = Oral bioavailability in rat at 1.04 mg/kg; assay type: ADME, organism-based; conditions: in vivo; how it was run: as §1
[21] = Clearance in rat at 0.79 mg/kg, iv or 1.58 mg/kg, po; assay type: ADME, organism-based; conditions: in vivo; how it was run: as §1
[22] = Oral bioavailability in rat at 1.58 mg/kg; assay type: ADME, organism-based; conditions: in vivo; how it was run: as §1
[23] = Half life in rat at 0.79 mg/kg, iv or 1.58 mg/kg, po; assay type: ADME, organism-based; conditions: in vivo; how it was run: as §1
[24] = Volume of distribution at steady state in rat at 0.79 mg/kg, iv or 1.58 mg/kg, po; assay type: ADME, organism-based; conditions: in vivo, read-out: Vdss; how it was run: as §1

half-life [1]: 5 min
half-life [2]: 18 min
Structure (SMILES): COC(=O)Nc1ccc2c(c1)NC(=O)CC/C=C/C[C@H](N1CC[C@H](c3cc(Cl)ccc3F)OC1=O)c1nc-2c(Cl)[nH]1

half-life [1]: 16 min
half-life [2]: 31 min
Structure (SMILES): [2H][C@]1(c2c(F)ccc(Cl)c2F)CCN([C@H]2C/C=C/CCC(=O)Nc3cc(NC(=O)OC)ccc3-c3nc2[nH]c3Cl)C(=O)O1

Ki (Coagulation factor XI): 0.372 µM
Structure (SMILES): COC(=O)Nc1ccc(-c2c[nH]c([C@@H]3[C@@H](c4ccccc4)CCN3C(=O)/C=C/c3cc(Cl)ccc3-n3cnnn3)n2)cc1

half-life [1]: 41 min
half-life [2]: 26 min
Structure (SMILES): COC(=O)Nc1ccc2c(c1)NC(=O)CC/C=C/C[C@H](N1CCC(c3c(F)ccc(Cl)c3F)NC1=O)c1nc-2c[nH]1 (some centres not stated)

half-life [1]: 9 min
half-life [2]: 22 min
Structure (SMILES): COC(=O)Nc1ccc2c(c1)NC(=O)CC/C=C/C[C@H](N1CC[C@H](c3c(F)ccc(Cl)c3F)OC1=O)c1nc-2c(Cl)[nH]1

Ki (Coagulation factor XI): 0.175 µM
Structure (SMILES): COC(=O)Nc1ccc(-c2nc([C@H](Cc3ccccc3)N3CCC(c4cccc(Cl)c4)NC3=O)[nH]c2Cl)cc1 (some centres not stated)

Vd [3]: 1.3 L/kg
clearance [4]: 40 mL/min/kg
half-life [5]: 48 min
bioavailability [6]: 59%
AUC [7]: 0.523 µM·h
Structure (SMILES): COC(=O)Nc1ccc2c(c1)NC(=O)CC/C=C/C[C@H](N1CC[C@H](c3cccc(Cl)c3)OC1=O)c1nc-2c[nH]1

half-life [1]: 11 min
half-life [2]: 14 min
Structure (SMILES): COC(=O)Nc1ccc2c(c1)NC(=O)CC/C=C/C[C@H](N1CC[C@H](c3cccc(Cl)c3)OC1=O)c1nc-2c(Cl)[nH]1

Ki (Coagulation factor XI): > 13.3 µM
Structure (SMILES): COC(=O)Nc1ccc(-c2cn3c(n2)C(Cc2ccccc2)N(C(=O)/C=C/c2cc(Cl)ccc2-n2cnnn2)CCC3)cc1 (configuration not stated)

half-life [1]: 9 min
half-life [2]: 7 min
Structure (SMILES): COC(=O)Nc1ccc2c(c1)NC(=O)CC/C=C/C[C@H](N1CC[C@H](c3c(F)ccc(Cl)c3F)CC1=O)c1nc-2c[nH]1

half-life [1]: 18 min
half-life [2]: 49 min
Structure (SMILES): COC(=O)Nc1ccc2c(c1)NC(=O)CC/C=C/C[C@H](N1CC[C@H](c3cc(Cl)ccc3C(F)(F)F)OC1=O)c1nc-2c(Cl)[nH]1

Ki (Coagulation factor XI): 0.189 µM
Structure (SMILES): COC(=O)Nc1ccc(-c2nc([C@H](Cc3ccccc3)N(C)C(=O)/C=C/c3cc(Cl)ccc3-n3cnnn3)[nH]c2Cl)cc1

Ki (Coagulation factor XI): 0.871 µM
Structure (SMILES): COC(=O)Nc1ccc(-c2nc([C@H](Cc3ccccc3)NC(=O)CCc3cccc(Cl)c3)[nH]c2Cl)cc1

clearance [8]: 188 mL/min/kg
Ki [9]: > 15.1 µM
Papp A→B [10]: 4.6 ×10⁻⁶ cm/s
Vd [11]: 4.6 L/kg
half-life [1]: 6 min
Ki [12]: > 7.16 µM
half-life [13]: 30 min
Ki (Trypsin): > 6.26 µM
Papp B→A [14]: 30.9 ×10⁻⁶ cm/s
half-life [2]: 5 min
Ki (Coagulation factor VII): 4.85 µM
Ki (Coagulation factor X): > 9 µM
Ki (Plasminogen): > 15.2 µM
AUC [7]: 0.031 µM·h
bioavailability [15]: 15%
Ki (Prothrombin): > 13.3 µM
Ki [16]: > 6.15 µM
Ki (Coagulation factor XII): > 3.05 µM
Ki (Coagulation factor IX): > 27.1 µM
Structure (SMILES): COC(=O)Nc1ccc2c(c1)NC(=O)CC/C=C/C[C@H](N1CC[C@H](c3cccc(Cl)c3)CC1=O)c1nc-2c[nH]1

half-life [1]: 8 min
half-life [2]: 15 min
Structure (SMILES): COC(=O)Nc1ccc2c(c1)NC(=O)CC/C=C/C[C@H](N1CC[C@H](c3c(F)ccc(Cl)c3F)OC1=O)c1nc-2c[nH]1

Ki (Coagulation factor XI): 0.422 µM
Structure (SMILES): COC(=O)Nc1ccc(-c2nc([C@H](Cc3ccccc3)NC(=O)NCc3cccc(Cl)c3)[nH]c2Cl)cc1

Papp A→B [10]: < 1.5 ×10⁻⁶ cm/s
half-life [1]: 32 min
Papp B→A [14]: 32.4 ×10⁻⁶ cm/s
half-life [2]: 45 min
half-life [17]: 84 min
clearance [18]: 44 mL/min/kg
AUC [7]: 0.027 µM·h
Vd [19]: 3.2 L/kg
bioavailability [20]: 2%
Structure (SMILES): COC(=O)Nc1ccc2c(c1)NC(=O)CC/C=C/C[C@H](NC(=O)/C=C/c1cccc(Cl)c1)c1nc-2c[nH]1

half-life [1]: 35 min
half-life [2]: 18 min
Structure (SMILES): COC(=O)Nc1ccc2c(c1)NC(=O)CC/C=C/C[C@H](N1CCC(c3cccc(Cl)c3)NC1=O)c1nc-2c[nH]1 (some centres not stated)

half-life [1]: 15 min
Structure (SMILES): COC(=O)Nc1ccc2c(c1)NC(=O)CC/C=C/C[C@H](N1CCN(c3cccc(Cl)c3)CC1=O)c1nc-2c[nH]1

Papp A→B [10]: < 1.5 ×10⁻⁶ cm/s
clearance [21]: 28 mL/min/kg
half-life [1]: 41 min
bioavailability [22]: 0.8%
Papp B→A [14]: 5.8 ×10⁻⁶ cm/s
half-life [2]: 39 min
half-life [23]: 42 min
Vd [24]: 0.7 L/kg
AUC [7]: 0.011 µM·h
Structure (SMILES): COC(=O)Nc1ccc2c(c1)NC(=O)CC/C=C/C[C@H](NC(=O)/C=C/c1cc(Cl)ccc1-n1cnnn1)c1nc-2c[nH]1
